Data: paper PMC7797908 (iScience, 2021)

Tested on: CAspII
Assay: Michaelis-Menten kinetics of L-asparagine hydrolysis
Type: biochemical, uncultured Gemmatimonadota bacterium
Conditions: free enzyme; assay pH and temperature only in supplement
Summary of the method: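 Synthetic codon-optimised gene fused to a C-terminal His6 tag in pET21a(+) and expressed in E. coli. Mid-log cultures in LB were induced with 0.2 mM IPTG for 3 hours at 30°C. Protein was purified on nickel-agarose; the preparation was enriched but not fully pure. Km was fitted to the classical Michaelis-Menten equation with L-asparagine as substrate, reported as mean ± SEM.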

SMILES: NC(=O)C[C@H](N)C(=O)O [L-asparagine]
- Km: 350 ± 20 µM
